Measurements as given in publication PMC4201344 (ACS Chemical Biology, 2014).
Substitutions are numbered along the chain they refer to. Entries after “also recorded” stand apart in the source; their conditions may differ.

Experiments:
GluClβ AG-2′,-1′PA = GluClβ AG-2′,-1′PA (Caenorhabditis elegans, UniProt Q17328, A275P/G276A); experiment: two-electrode voltage clamp, Xenopus laevis oocytes; format: cell-based, C. elegans; details: glutamate
GluClβ A2′S = molecular target: T1, GluClβ A2′S (Caenorhabditis elegans, UniProt Q17328, A279S); experiment: as above; format: cell-based, C. elegans; details: glutamate
T1 sequence (Q17328 23-434 A279S): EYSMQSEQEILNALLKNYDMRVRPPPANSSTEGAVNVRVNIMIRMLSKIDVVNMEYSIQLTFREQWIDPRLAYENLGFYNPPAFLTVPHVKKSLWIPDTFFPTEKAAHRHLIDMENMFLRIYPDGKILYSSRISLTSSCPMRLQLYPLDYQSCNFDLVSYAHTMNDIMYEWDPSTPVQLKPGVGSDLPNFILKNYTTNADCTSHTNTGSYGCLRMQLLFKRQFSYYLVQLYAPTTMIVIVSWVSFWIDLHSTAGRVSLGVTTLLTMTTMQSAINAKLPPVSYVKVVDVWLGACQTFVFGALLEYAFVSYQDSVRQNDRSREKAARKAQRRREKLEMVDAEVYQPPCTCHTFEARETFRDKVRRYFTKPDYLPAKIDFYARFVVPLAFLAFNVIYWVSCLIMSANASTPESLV

GluClβ A2′T = GluClβ A2′T (Caenorhabditis elegans, UniProt Q17328, A279T); experiment: two-electrode voltage clamp, Xenopus laevis oocytes; format: cell-based, C. elegans; details: glutamate
Procedure, shortened: (§1)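 C. elegans GluClβ (mammalian codon-optimised) in pGEMhe, mutated by QuikChange; T7 mRNA. […] Voltage clamp at −60 mV in Ca-free ND96, pH 7.5. […] Peak currents taken from baseline, normalised, averaged per concentration, and fit to Hill equation (EC50, nH).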

GluClβ T10′A = molecular target: T2, GluClβ T10′A (Caenorhabditis elegans, UniProt Q17328, T287A); experiment: two-electrode voltage clamp, Xenopus laevis oocytes; format: cell-based, C. elegans
T2 sequence (Q17328 23-434 T287A): T1 sequence (Q17328 23-434 A279S) with S257A, T265A

GluClβ T10′S = molecular target: T3, GluClβ T10′S (Caenorhabditis elegans, UniProt Q17328, T287S); experiment: as above; format: cell-based, C. elegans; details: glutamate
T3 sequence (Q17328 23-434 T287S): T1 sequence (Q17328 23-434 A279S) with S257A, T265S

[1] = molecular target: GluClβ with α signal peptide (no T6′S) (Caenorhabditis elegans, UniProt Q17328); experiment: as above; format: cell-based, C. elegans; details: α signal peptide chimera vs wild type
[2] = tested on: GluClβ with α signal peptide, T6′S, Y156TAG Cha; experiment: two-electrode voltage clamp, Xenopus laevis oocytes, nonsense suppression; format: cell-based, C. elegans; details: glutamate
Procedure, shortened: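 Site-specific TAG codon, read by 74mer THG73 tRNA ligated to dCA-acylated amino acid; NVOC removed by 5 min xenon-lamp irradiation just before injection. Oocytes coinjected with 37.5 ng mRNA plus ~1 μg/μL tRNA at 48 and 24 h pre-recording; unacylated 76mer tRNA served as read-through control.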

GluClβ T6′S, R59A = GluClβ T6′S, R59A (Caenorhabditis elegans, UniProt Q17328, R85A/T283S); experiment: two-electrode voltage clamp, Xenopus laevis oocytes; format: cell-based, C. elegans; details: glutamate
Procedure, shortened: as §1

GluClβ T6′S, R59E = GluClβ T6′S, R59E (Caenorhabditis elegans, UniProt Q17328, R85E/T283S); experiment: as above; format: cell-based, C. elegans; details: glutamate
Procedure, shortened: as §1

GluClβ T6′S, Q174A = GluClβ T6′S, Q174A (Caenorhabditis elegans, UniProt Q17328, Q200A/T283S); experiment: two-electrode voltage clamp, Xenopus laevis oocytes; format: cell-based, C. elegans; details: glutamate
GluClβ T6′S, N202A = GluClβ T6′S, N202A (Caenorhabditis elegans, UniProt Q17328, N228A/T283S); experiment: as above; format: cell-based, C. elegans; details: glutamate
GluClβ T6′S, Y156A = GluClβ T6′S, Y156A (Caenorhabditis elegans, UniProt Q17328, T283S/Y182A); experiment: two-electrode voltage clamp, Xenopus laevis oocytes; format: cell-based, C. elegans; details: glutamate
Procedure, shortened: as §1

GluClβ T6′S, Y156F = GluClβ T6′S, Y156F (Caenorhabditis elegans, UniProt Q17328, T283S/Y182F); experiment: two-electrode voltage clamp, Xenopus laevis oocytes; format: cell-based, C. elegans; details: glutamate
GluClβ T6′S, S126A = GluClβ T6′S, S126A (Caenorhabditis elegans, UniProt Q17328, S152A/T283S); experiment: as above; format: cell-based, C. elegans; details: glutamate
GluClα T2′A = details: otherwise glutamate-insensitive channel; cited from earlier work

Chain of GluClβ T6′S, R59E (Q17328 23-434 R85E/T283S): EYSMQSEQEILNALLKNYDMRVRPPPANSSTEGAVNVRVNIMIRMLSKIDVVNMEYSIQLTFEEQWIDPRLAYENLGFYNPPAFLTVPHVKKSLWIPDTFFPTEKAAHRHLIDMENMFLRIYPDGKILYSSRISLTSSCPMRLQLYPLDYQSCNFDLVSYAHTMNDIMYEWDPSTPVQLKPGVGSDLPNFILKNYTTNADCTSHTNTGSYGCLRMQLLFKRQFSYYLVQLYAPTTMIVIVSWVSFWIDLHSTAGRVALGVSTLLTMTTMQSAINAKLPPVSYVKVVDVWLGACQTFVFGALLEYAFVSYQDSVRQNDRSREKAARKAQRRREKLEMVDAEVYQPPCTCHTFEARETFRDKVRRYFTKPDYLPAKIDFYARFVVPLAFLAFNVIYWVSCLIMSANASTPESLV
Chain of GluClβ A2′T (Q17328 23-434 A279T): as the sequence (Q17328 23-434 R85E/T283S) above, with E63R, A257T, S261T counted along it
Chain of GluClβ T6′S, S126A (Q17328 23-434 S152A/T283S): as the sequence (Q17328 23-434 R85E/T283S) above, with E63R, S130A counted along it
Chain of GluClβ T6′S, Y156F (Q17328 23-434 Y182F/T283S): as the sequence (Q17328 23-434 R85E/T283S) above, with E63R, Y160F counted along it
Chain of GluClβ T6′S, Q174A (Q17328 23-434 Q200A/T283S): as the sequence (Q17328 23-434 R85E/T283S) above, with E63R, Q178A counted along it
Chain of GluClβ AG-2′,-1′PA (Q17328 23-434 A275P/G276A): as the sequence (Q17328 23-434 R85E/T283S) above, with E63R, A253P, G254A, S261T counted along it
Chain of GluClβ with α signal peptide (no T6′S) (Q17328 23-434): as the sequence (Q17328 23-434 R85E/T283S) above, with E63R, S261T counted along it
Chain of GluClβ T6′S, Y156A (Q17328 23-434 Y182A/T283S): as the sequence (Q17328 23-434 R85E/T283S) above, with E63R, Y160A counted along it
Chain of GluClβ T6′S, R59A (Q17328 23-434 R85A/T283S): as the sequence (Q17328 23-434 R85E/T283S) above, with E63A counted along it
Chain of GluClβ T6′S, N202A (Q17328 23-434 N228A/T283S): as the sequence (Q17328 23-434 R85E/T283S) above, with E63R, N206A counted along it

Imax (GluClβ AG-2′,-1′PA): 12–66 μA
EC50 (GluClβ A2′S): 630 ± 10 µM
Hill (GluClβ A2′S): 2.0 ± 0.1
Imax (GluClβ A2′S): 0.6–6 μA
EC50 (GluClβ T10′A; glutamate): 13 ± 1 µM
Hill (GluClβ T10′A; glutamate): 2.8 ± 0.1
Imax (GluClβ T10′A; glutamate): 2–28 μA
increase in receptor sensitivity (GluClβ T10′A; vs WT): 27 fold
EC50 (GluClβ T10′S): 11 ± 1 µM
Hill (GluClβ T10′S): 2.5 ± 0.1
Imax (GluClβ T10′S): 0.3–4 μA
increase in EC50 [1]: < 3 fold
EC50 [2]: no response
EC50 (GluClβ T6′S, R59A): no response
EC50 (GluClβ T6′S, Q174A): 110 ± 10 µM
Hill (GluClβ T6′S, Q174A): 2.4 ± 0.2
Hill (GluClβ T6′S, N202A): 3.3 ± 0.2
EC50 (GluClβ T6′S, Y156A): no response
EC50 (GluClβ T6′S, Y156F): 6400 ± 400 µM
Hill (GluClβ T6′S, Y156F): 1.6 ± 0.1
EC50 (GluClβ T6′S, S126A): 4700 ± 100 µM
Hill (GluClβ T6′S, S126A): 2.5 ± 0.1
Compound: N[C@@H](CCC(=O)O)C(=O)O [glutamate]
EC50 (GluClβ A2′T): abolished glutamate-induced currents; also recorded: no response
EC50 (GluClβ T6′S, R59E): nonfunctional; also recorded: no response
glutamate sensitivity (GluClα T2′A): restore glutamate sensitivity
